PubChem BioAssay
Activity calls are given as the source filed them.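 How the source made its calls, unless noted: active means viability at or below 30% in both replicate assays; inconclusive means viability at or below 30% in just one of the two assays; inactive means the rest.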

Assays:
[1] = reduced viability of SK-BR-3 breast cancer cells – cell-based, 24 h, human, pilot screen (AID 572;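 active means viability at or below 10% of carrier control in both of two separate runs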;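 further: compound exposure lasted between 18 and 24 h rather than exactly 24 h; 100% = carrier-treated control wells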); settings: SK-BR-3 viability, CellTiter-Glo luminescence, at 10 µM, stronger effect = lower value
[2] = HUVEC growth inhibition – cell-based, human, primary screen (AID 575); settings: HUVEC proliferation, CellTiter-Glo luminescence, 72 h; at 10 µM; stronger effect = lower value;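 further: 100% = median of untreated cell wells with 0.1% DMSO on each plate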
How it was run: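 Test system: HUVEC primary cells. Quantity: 1250 endothelial cells in each well. Dosing: single-point 10 µM, DMSO 0.1% final. Incubation: 72 h treatment at 37 °C. Measured by: CTG luminescence. Control set: DMSO cell controls and MePR drug controls. Plate: collagen-coated 384-well format.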

[3] = H69AR cell proliferation blockers – human, duplicate replicates, primary screen (AID 580;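 active means viability at or under a set limit in both replicates, limit being median viability minus 3 SD, cut at about 48% in these data, passing the limit was not always enough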;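 further: 100% = mean luminescence of untreated wells and 0% = no signal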); settings: H69AR lung tumor cells viability, ATP luminescence, 72 h; at 10 µM; stronger effect = lower value
[4] = MRP1 drug-resistance reversers in H69AR cells – cell-based, doxorubicin co-treatment, pilot screen (AID 601;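 active means viability loss from added drug above about 55%, and viability with drug at most 40%, in both replicates, limit read from the data, passing the limit was not always enough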); settings: CellTiter-Glo, 72 h, at 10 µM; for differential viability (reversal): stronger effect = higher value
[5] = yeast transport mutant growth inhibition pilot in 384-well plates, post-Golgi transport modulator project (AID 636; in the data active means inhibition above about 31%); settings: absorbance 615 nm, about 18 h, stronger effect = higher value
[6] = growth suppression of yeast trafficking mutant, preliminary HTS, modulators of trafficking downstream of Golgi apparatus project, 1536-format plate, OD 615 nm (AID 637; in the data active means inhibition above about 30%); settings: yeast transport mutant growth, absorbance 615 nm, 18 h; stronger effect = higher value
[7] = H69AR cells + 2 uM doxorubicin, measured here: viability with 2 uM doxorubicin, stronger effect = lower value
[8] = H69AR cells, compound alone cytotoxicity

Structure (SMILES) | viability [1] | viability [2] | viability [3] | differential viability (reversal) ([4]; H69AR cells + 2 uM doxorubicin) | viability [4, 7] | viability [4, 8] | inhibition [5] | inhibition [6]
COc1cc(NC(=O)CSCc2cnn(-c3ccccc3)c2-n2cccc2)cc(OC)c1 | 103% (inactive) | 67.9% (inactive) | 80.6% (inactive) | 5.25% (inactive) | 75.3% | 80.6% | -4.46% (inactive) | -4.18% (inactive)
COC(=O)c1sc(N)c(C(=O)OC)c1COC(=O)C1CC(=O)N(Cc2ccco2)C1 (stereo unspecified) | 84% (inactive) | 103% (inactive) | 72.8% (inactive) | -6.05% (inactive) | 78.9% | 72.8% | -4.19% (inactive) | -2.18% (inactive)
CCOc1cc(C2C(C#N)=C(N)Oc3n[nH]c(CC)c32)ccc1OCCN1CCOCC1 (stereo unspecified) | 87% (inactive) | 95.6% (inactive) | 110% (inactive) | 11% (inactive) | 99% | 110% | 0.27% (inactive) | 0.32% (inactive)
CCN(CC)CCN1C(=O)C(=O)/C(=C(/O)c2ccc(OC(C)C)cc2)C1c1ccncc1 (stereo unspecified) | 133% (inactive) | 112% (inactive) | 91.1% (inactive) | 6.59% (inactive) | 84.5% | 91.1% | -6.76% (inactive) | 3.09% (inactive)
COc1ccc(-n2nnnc2SCC(=O)c2ccc(O)c(O)c2)cc1 | 74% (inactive) | 58.6% (inactive) | 34.7% (active) | -41.9% (inactive) | 76.6% | 34.7% | -5.89% (inactive) | -1.45% (inactive)
Cc1ccc(CNc2cc(-c3nn4c(C)nnc4s3)ccc2C)s1 | 88% (inactive) | 45.1% (inactive) | 58.8% (inactive) | 18.3% (inactive) | 40.5% | 58.8% | -2.6% (inactive) | 12.3% (inactive)
CC(=O)c1ccc(NC(=O)CCc2c(C)nc3ncnn3c2C)cc1 | 100% (inactive) | 87.5% (inactive) | 93.1% (inactive) | 6.04% (inactive) | 87.1% | 93.1% | -1.3% (inactive) | -5.08% (inactive)
Cn1nnnc1SCC1=C(C(=O)O)N2C(=O)[C@@H](NC(=O)[C@H](O)c3ccccc3)[C@H]2SC1 | 132% (inactive) | 82.9% (inactive) | 99.2% (inactive) | 2.56% (inactive) | 96.6% | 99.2% | -1.3% (inactive) | 0.33% (inactive)
CC(C)NCC(O)COc1ccc(CCOCC2CC2)cc1 (stereo unspecified) | 102% (inactive) | 83.3% (inactive) | 95.8% (inactive) | -14.9% (inactive) | 111% | 95.8% | -0.91% (inactive) | -5% (inactive)
COc1ccc(S(=O)(=O)NCCCN2CCOCC2)c2ccccc12 | 102% (inactive) | 101% (inactive) | 86.8% (inactive) | 5.68% (inactive) | 81.1% | 86.8% | -6.53% (inactive) | -0.18% (inactive)
NNC(=O)c1ccncc1 | 108% (inactive) | 101% (inactive) | 104% (inactive) | 10.2% (inactive) | 93.7% | 104% | 1.04% (inactive) | 17.5% (inactive)
O=C(O)CCC(=O)NC1CCCCC1NC(=O)CCC(=O)O (stereo unspecified) | 104% (inactive) | 111% (inactive) | 99% (inactive) | 7.37% (inactive) | 91.6% | 99% | -5.47% (inactive) | 0.73% (inactive)
